The subject of one assay is Clostridium botulinum. In words: Zinc chelating activity mediated inhibition of Clostridium botulinum BoNT/A LC activity at 15 uM using SNAPtide as substrate measured for 10 mins by FRET assay relative to control. Summed up:
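Recombinant BoNT/A light chain at 20 nM, 8 μM SNAPtide FRET substrate, each dipeptide tested at 15 μM. Reactions were run in triplicate, and percent inhibition is the mean of the three.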

Assay [1] in a line: Zinc chelating activity mediated inhibition of Clostridium botulinum BoNT/A LC activity using SNAPtide as substrate measured for 10 mins by FRET assay. The procedure, abridged: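 BoNT/A light chain at 20 nM was incubated with 8 μM SNAPtide substrate across a range of dipeptide concentrations. IC50 values were derived from the concentration series.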

pIC50: −log10 of the molar value.

Consider `CC[C@H](C)[C@H](NC(=O)C(C)(C)NS(=O)(=O)c1ccc(-c2ccc(Cl)cc2)cc1)C(=O)NO`, for which the inhibition (in general, the relative decrease from the control value, in per cent) in the assay with Clostridium botulinum was 84%.
With `CC[C@H](C)[C@H](NS(=O)(=O)c1ccc(-c2ccc(Cl)cc2)cc1)C(=O)N[C@@H](Cc1ccccc1)C(=O)NO`, in the assay with Clostridium botulinum, the inhibition was 44%.
The compound `CC[C@H](C)[C@H](NS(=O)(=O)c1ccc(-c2ccc(Cl)cc2)cc1)C(=O)NCCC(=O)NO` registered an inhibition with Clostridium botulinum of 62%.
Still for that read-out and setting: the same measure for `CC[C@H](C)[C@H](NC(=O)[C@H](Cc1ccccc1)NS(=O)(=O)c1ccc(C2CCCCC2)cc1)C(=O)NO`: 57%; for `CC[C@H](C)[C@H](NC(=O)[C@H](Cc1ccccc1)NS(=O)(=O)c1ccc(Cl)cc1)C(=O)NO`: 77%; for `CC[C@H](C)[C@H](NC(=O)[C@H](Cc1ccccc1)NS(=O)(=O)c1ccc(-c2ccccc2)cc1)C(=O)NO`: 77%.
In turn, `CC[C@H](C)[C@H](NC(=O)[C@H](Cc1ccccc1)NS(=O)(=O)c1cccc(C(C)(C)C)c1)C(=O)NO` yielded an inhibition in the assay on Clostridium botulinum of 93%.
As to `CC[C@H](C)[C@H](NS(=O)(=O)c1ccc(-c2ccc(Cl)cc2)cc1)C(=O)N[C@@H](C)C(=O)NO`, in the assay with Clostridium botulinum, the inhibition was found to be 55%.
Take `CC[C@H](C)[C@H](NC(=O)[C@@H](NS(=O)(=O)c1cc(Cl)cc(Cl)c1)C(C)C)C(=O)NO`: the negative logarithm of the IC50 (pIC50) (as a rule, the negative decadic logarithm of the IC50, by convention in mol/L) in assay [1] is 7.16.
The same measure, in the same setting: the same measure for `CCC[C@H](NC(=O)[C@@H](NS(=O)(=O)c1ccc(-c2ccc(Cl)cc2)cc1)[C@@H](C)CC)C(=O)NO`: 6.00.
On to `CC[C@H](C)[C@H](NC(=O)[C@H](Cc1ccccc1)NS(=O)(=O)c1ccc(-c2ccc(Cl)cc2)cc1)C(=O)NO`, for which, in assay [1], the negative-log IC50 (pIC50) was 5.62. Also, the inhibition in the assay with Clostridium botulinum amounted to 100%.
Compound `CCC[C@H](NC(=O)[C@H](Cc1ccccc1)NS(=O)(=O)c1cc(Cl)cc(Cl)c1)C(=O)NO` gave a negative-log IC50 (pIC50) in assay [1] of 7.37.
For the compound `CC[C@H](C)[C@H](NC(=O)[C@H](Cc1ccccc1)NS(=O)(=O)c1ccccc1)C(=O)NO`, the inhibition with Clostridium botulinum is 52%.
In the case of `CC[C@H](C)[C@H](NS(=O)(=O)c1cc(Cl)cc(Cl)c1)C(=O)N[C@@H](CC(C)C)C(=O)NO`, the negative logarithm of the IC50 (pIC50) in assay [1] is 6.82.
Turning to `CC[C@H](C)[C@H](NC(=O)[C@H](Cc1ccccc1)NS(=O)(=O)c1ccc(Br)cc1)C(=O)NO`, the inhibition with Clostridium botulinum came to 87%.
As for `CC[C@H](C)[C@H](NC(=O)[C@@H](NS(=O)(=O)c1ccc(-c2ccc(Cl)cc2)cc1)[C@@H](C)CC)C(=O)NO`, in the assay with Clostridium botulinum, the inhibition amounted to 85%.
`CC[C@H](C)[C@H](NC(=O)[C@H](C)NS(=O)(=O)c1ccc(-c2ccc(Cl)cc2)cc1)C(=O)NO`: in the assay with Clostridium botulinum, the inhibition was found to be 31%.
In the assay with Clostridium botulinum, `CC[C@H](C)[C@H](NC(=O)[C@H](Cc1ccccc1)NS(=O)(=O)c1c(Cl)cccc1Cl)C(=O)NO` registered an inhibition of 83%.
Consider `CC[C@H](C)[C@@H](NC(=O)[C@@H](Cc1ccccc1)NS(=O)(=O)c1ccc(-c2ccc(Cl)cc2)cc1)C(=O)NO`, for which, in the assay with Clostridium botulinum, the inhibition is 63%.
On to `CC[C@H](C)[C@H](NC(=O)[C@H](CC(C)C)NS(=O)(=O)c1ccc(-c2ccc(Cl)cc2)cc1)C(=O)NO`, for which the inhibition with Clostridium botulinum came out at 100%.
Turning to `CC[C@H](C)[C@H](NC(=O)[C@H](Cc1ccccc1)NS(=O)(=O)c1cccc(Cl)c1)C(=O)NO`, in the assay with Clostridium botulinum, the inhibition was 79%.
`CC(C)[C@H](NC(=O)[C@H](Cc1ccccc1)NS(=O)(=O)c1cc(Cl)cc(Cl)c1)C(=O)NO`: the negative logarithm of the IC50 (pIC50) in assay [1] is 7.68.
Turning to `CC[C@H](C)[C@@H](NS(=O)(=O)c1ccc(-c2ccc(Cl)cc2)cc1)C(=O)N[C@@H](Cc1ccccc1)C(=O)NO`, the inhibition in the assay with Clostridium botulinum came to 62%.
For the compound `CC[C@H](C)[C@H](NS(=O)(=O)c1ccc(-c2ccc(Cl)cc2)cc1)C(=O)NC(C)(C)C(=O)NO`, the inhibition in the assay with Clostridium botulinum came to 11%.
Turning to `CC[C@H](C)[C@H](NC(=O)[C@@H](NS(=O)(=O)c1ccc(-c2ccc(Cl)cc2)cc1)C(C)C)C(=O)NO`, the negative logarithm of the IC50 (pIC50) in assay [1] is 5.54.
In the case of `CCOc1ccc(S(=O)(=O)N[C@@H](Cc2ccccc2)C(=O)N[C@H](C(=O)NO)[C@@H](C)CC)cc1OCC`, in the assay on Clostridium botulinum, the inhibition was determined as 22%.
The same measure, in the same setting: the same measure for `CC[C@H](C)[C@H](NC(=O)[C@@H](Cc1ccccc1)NS(=O)(=O)c1ccc(-c2ccc(Cl)cc2)cc1)C(=O)NO`: 41%.
For `CC[C@H](C)[C@@H](NC(=O)[C@H](NS(=O)(=O)c1ccc(-c2ccc(Cl)cc2)cc1)[C@@H](C)CC)C(=O)NO`, the inhibition in the assay on Clostridium botulinum was determined as 48%.
For the compound `CCC[C@H](NC(=O)[C@@H](NS(=O)(=O)c1cc(Cl)cc(Cl)c1)[C@@H](C)CC)C(=O)NO`, the pIC50 in assay [1] is 7.05.
Turning to `CC[C@H](C)[C@H](NC(=O)[C@H](NS(=O)(=O)c1ccc(-c2ccc(Cl)cc2)cc1)[C@@H](C)CC)C(=O)NO`, the inhibition in the assay on Clostridium botulinum was determined as 69%.
For `CC[C@H](C)[C@H](NC(=O)[C@H](Cc1ccccc1)NS(=O)(=O)c1cc(Cl)cc(Cl)c1)C(=O)NO`, the pIC50 in assay [1] was 6.82. Further, the inhibition with Clostridium botulinum turned out to be 100%.
`CC[C@H](C)[C@H](NS(=O)(=O)c1ccc(-c2ccc(Cl)cc2)cc1)C(=O)N[C@@H](C(=O)NO)[C@@H](C)CC` showed an inhibition with Clostridium botulinum of 57%.
On the same count and under the same terms, the same measure for `CC[C@H](C)[C@H](NS(=O)(=O)c1ccc(-c2ccc(Cl)cc2)cc1)C(=O)NCC(=O)NO`: 18%.

For the origin of these results see ChEMBL document CHEMBL4715928, “Discovery of Dipeptides as Potent Botulinum Neurotoxin A Light-Chain Inhibitors” (ACS Med Chem Lett, 2021).
